Drawing on ChEMBL document CHEMBL1151961, “14,15-Epoxyeicosa-5,8,11-trienoic acid (14,15-EET) surrogates containing epoxide bioisosteres: influence upon vascular relaxation and soluble epoxide hydrolase inhibition” (J Med Chem, 2009), this text covers Activity, EC50 and IC50 for 29 compounds.

A short description of test [1]: Vasorelaxant activity against U46619-induced contraction in bovine coronary artery ring at 10 uM treated after U46619 challenge. In kind it is functional, Bos taurus. Also noted: scale not given: the % may be the effect or the level left.
Test [2] can be described thus: Vasorelaxant activity against U46619-induced contraction in bovine coronary artery ring treated after U46619 challenge. In kind it is functional, tissue-based. The note with it: Bos taurus. Summed up:
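Bioassay run 3-5 times (n = 3-5); reported values are means, ±10% SD.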

The target in test [3] is T1, Bifunctional epoxide hydrolase 2 (Homo sapiens, UniProt P34913).
T1 sequence (P34913 whole entry): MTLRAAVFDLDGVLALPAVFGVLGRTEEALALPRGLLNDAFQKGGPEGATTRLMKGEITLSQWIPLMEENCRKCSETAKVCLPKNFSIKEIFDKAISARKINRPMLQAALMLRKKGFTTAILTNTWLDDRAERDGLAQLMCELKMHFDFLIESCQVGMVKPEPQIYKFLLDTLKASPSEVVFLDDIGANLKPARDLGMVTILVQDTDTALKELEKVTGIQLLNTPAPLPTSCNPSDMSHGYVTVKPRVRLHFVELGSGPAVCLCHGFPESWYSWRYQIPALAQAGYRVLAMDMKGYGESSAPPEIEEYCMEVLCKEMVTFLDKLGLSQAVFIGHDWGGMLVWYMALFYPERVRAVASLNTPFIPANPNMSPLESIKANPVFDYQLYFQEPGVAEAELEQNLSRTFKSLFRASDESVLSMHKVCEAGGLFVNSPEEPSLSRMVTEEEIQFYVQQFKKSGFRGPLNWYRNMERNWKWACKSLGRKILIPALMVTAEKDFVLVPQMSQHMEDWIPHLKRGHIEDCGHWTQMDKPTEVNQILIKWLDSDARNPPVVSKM
As to the kind of experiment: Inhibition of human recombinant soluble epoxide hydrolase expressed in baculovirus system assessed as appearance of 6-methoxynaphthaldehyde product by fluorescent-based assay.

Test [4] in a line: Vasorelaxant activity against U46619-induced contraction in bovine coronary artery ring at 10 uM treated after U46619 challenge. Also noted: scale not given: the % may be the effect or the level left.

As a reminder, the IC50 is the concentration that inhibits the measured activity by half. As to `CCCCCCNC(=O)NCCC/C=C\CCCCCCC(=O)O`, the Activity in test [1] was found to be 86%. Further, the EC50 in test [2] (read-out: EC50) is 3.5 µM. For the same compound, the IC50 in test [3] was 0.016 µM.

The compound `CCCCN(C)C(=O)C(=O)N(C)CCCC/C=C\CCCCCCC(=O)O` gave an Activity in test [1] of 70%. Also, the EC50 in test [2] (read-out: EC50) came to 4.4 µM. Besides, in test [3], the IC50 was 17.6 µM.

Take `CCCCCNC(=O)NOCCC/C=C\CCCCCCC(=O)O`: the Activity in test [1] is 87%. Also, in test [2] (read-out: EC50), the EC50 turned out to be 3.7 µM. Also, the half-maximal inhibitory concentration (IC50) in test [3] is 1.37 µM.

Take `CCCCC[C@@H]1O[C@@H]1C/C=C\C/C=C\C/C=C\CCCC(=O)O` (relative stereo): in test [2] (read-out: ED50 (the source's name)), the EC50 came to 2.2 µM. The Activity in test [4] was found to be 85%.

In test [1], `CCCCNC(=O)C(=O)NCCCC/C=C\CCCCCCC(=O)O` gave an Activity of 89%. Further, the EC50 in test [2] (read-out: EC50) amounted to 1.7 µM. The concentration for half-maximal inhibition (IC50) in test [3] turned out to be 58.7 µM.

As to `CCCCCNC(=O)NCCCC/C=C\CCCCCCC(=O)O`, the Activity in test [1] was 63%. The EC50 in test [2] (read-out: EC50) amounted to 7.5 µM. Besides, in test [3], the half-inhibitory concentration (IC50) is 0.046 µM.

In test [1], `CCCCCNC(=S)NCCCC/C=C\CCCCCCC(=O)O` showed an Activity of 99%. Also, the EC50 in test [2] (read-out: EC50) was determined as 1.5 µM. Moreover, in test [3], the half-inhibitory concentration (IC50) turned out to be 0.77 µM.

For the compound `CCCCCNC(=O)NCCCCCCC/C=C\CCCC(=O)O`, the Activity in test [1] turned out to be 66%. Moreover, the EC50 in test [2] (read-out: EC50) is 5.6 µM. Besides, in test [3], the 50% inhibitory concentration (IC50) came to 0.793 µM.

On to `CCCCCN(C)C(=O)NCCCC/C=C\CCCCCCC(=O)O`, for which the Activity in test [1] is reported as 88%. The EC50 in test [2] (read-out: EC50) came out at 3.2 µM. Besides, the IC50 in test [3] was 1.45 µM.

`CCCCCNC(=O)NCCCCC#CCCC(=O)O` had an Activity in test [1] of 46%. Also, the EC50 in test [2] (read-out: EC50) was more than 10 µM. In addition, in test [3], the IC50 was determined as 8.11 µM.

Compound `CCCCCCC(=O)N(C)CCCC/C=C\CCCCCCC(=O)O` had an Activity in test [1] of 64.5%. Further, the EC50 in test [2] (read-out: EC50) was determined as 4.3 µM. In addition, in test [3], the IC50 was found to be 11.2 µM.

For the compound `CCCCCNC(=O)NCCCCC#CCCCCCCC(=O)O`, the Activity in test [1] was 62%. Further, the EC50 in test [2] (read-out: EC50) is 3.1 µM. In addition, the IC50 in test [3] amounted to 0.043 µM.

`CCCCCCN(C)C(=O)CCCC/C=C\CCCCCCC(=O)O` had an Activity in test [1] of 12%. For the same compound, the EC50 in test [2] (read-out: EC50) is more than 10 µM. Also, the IC50 in test [3] came to 13.9 µM.

In test [1], `CCCCCN(C)C(=O)N(C)CCCCCCCC#CCCCC(=O)O` showed an Activity of 77.5%. Further, in test [2] (read-out: EC50), the EC50 is 2.3 µM. In test [3], the concentration for half-maximal inhibition (IC50) amounted to 11.1 µM.

As to `CCCCCNC(=O)OCCCC/C=C\CCCCCCC(=O)O`, in test [1], the Activity is given as 53%. The EC50 in test [2] (read-out: EC50) stood at 9.3 µM. Also, the IC50 in test [3] is 3.48 µM.

The compound `CCCCCCC(=O)NCCCC/C=C\CCCCCCC(=O)O` displayed an Activity in test [1] of 64.5%. Besides, the EC50 in test [2] (read-out: EC50) amounted to 6.1 µM. The IC50 in test [3] was found to be 0.079 µM.

`CCCCCNC(=O)N(C)CCCC/C=C\CCCCCCC(=O)O` gave an Activity in test [1] of 59%. Besides, in test [2] (read-out: EC50), the EC50 is 7.6 µM. Besides, the half-inhibitory concentration (IC50) in test [3] amounted to 0.0715 µM.

For the compound `CCCCCNC(=O)NCCCC/C=C\CCC(=O)O`, the Activity in test [1] is given as 16%. In addition, the EC50 in test [2] (read-out: EC50) is more than 10 µM. The IC50 in test [3] is 1.36 µM.

Compound `CCCCCC1CN=C(CCCC/C=C\CCCCCCC(=O)OC)O1` (stereo unspecified) returned an Activity in test [1] of 33%. In test [2] (read-out: EC50), the EC50 is more than 10 µM. Further, in test [3], the IC50 came to 0.688 µM.

For the compound `CCCCCNC(=O)NCCCC/C=C/CCCCCCC(=O)O`, the Activity in test [1] is 29%. In addition, the EC50 in test [2] (read-out: EC50) was more than 10 µM. The IC50 in test [3] worked out at 0.0485 µM.

For the compound `CCCCCCC(=O)NCCCCCCCC#CCCCC(=O)O`, the Activity in test [1] is 69%. The EC50 in test [2] (read-out: EC50) turned out to be 5.7 µM. The half-maximal inhibitory concentration (IC50) in test [3] turned out to be 0.272 µM.

Take `CCCCCc1ccc(CCCC/C=C\CCCCCCC(=O)O)o1`: the Activity in test [1] stood at 11%. For the same compound, the EC50 in test [2] (read-out: EC50) was more than 10 µM. Also, the IC50 in test [3] is 7.15 µM.

As to `CCNC(=O)NCCCC/C=C\CCCCCCCCCC(=O)O`, the Activity in test [1] was found to be 50%. For the same compound, the EC50 in test [2] (read-out: EC50) was more than 10 µM. In addition, the IC50 in test [3] was determined as 2.6 µM.

Regarding `CCCCCN(C)C(=O)N(C)CCCC/C=C\CCCCCCC(=O)O`, in test [1], the Activity is on record as 83%. The EC50 in test [2] (read-out: EC50) is 3.2 µM. In test [3], the half-maximal inhibitory concentration (IC50) is 8.48 µM.

Regarding `CCCCCc1cn(CCCC/C=C\CCCCCCC(=O)[O-])nn1.[Na+]`, the Activity in test [1] is reported as 65%. Moreover, the EC50 in test [2] (read-out: EC50) is 6.2 µM. In test [3], the IC50 worked out at 17.8 µM.

Regarding `CCCCCCC(=O)N(CCCC/C=C\CCCCCCC(=O)O)C(C)C`, in test [1], the Activity came out at 100%. Besides, the EC50 in test [2] (read-out: EC50) came out at 1.7 µM. The IC50 in test [3] is 19 µM.

The compound `CCCCCCNC(=O)CCCC/C=C\CCCCCCC(=O)O` showed an Activity in test [1] of 74%. The EC50 in test [2] (read-out: EC50) turned out to be 4.9 µM. Also, the IC50 in test [3] turned out to be 0.066 µM.

`CCCCNC(=O)NCCCCC/C=C\CCCCCCC(=O)OC` gave an Activity in test [1] of 84%. Moreover, the EC50 in test [2] (read-out: EC50) stood at 4.6 µM. Also, the IC50 in test [3] was found to be 0.152 µM.

For the compound `CCCCCOC(=O)NCCCC/C=C\CCCCCCC(=O)O`, in test [1], the Activity is recorded as 64%. Further, the EC50 in test [2] (read-out: EC50) was 8.3 µM. Besides, the IC50 in test [3] is 2.83 µM.
